We go through four molecules from ChEMBL document CHEMBL1649362, “Cytotoxic triterpenoids from Maytenus retusa” (J Nat Prod, 2010).

SMILES strings stand for the structures. pIC50: −log10 of the molar value. Where a name gives a salt, the structure may show the parent alone.

One assay has as its system MCF7. The assay can be described thus: Cytotoxicity against human MCF7 cells at 30 uM after 48 hrs by MTT assay. It is filed as functional. To be noted: MCF7, 48 h. The method in brief:
(§1)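 MCF-7 cells (ATCC) maintained in DMEM with 10% FBS and plated at 10 000 cells/well. MTT (0.5 mg/mL final) then incubated 3 h at 37 °C. Formazan solubilized in 20% SDS/0.02 M HCl and absorbance read at 570 nm. IC50 from nonlinear regression.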
For orientation: inhibition means how much of the control response was suppressed. Read a high inhibition as a response far below the control. For the molecule `COc1cccc2c1C(=O)c1c(O)c3c(c(O)c1C2=O)C[C@@](O)(C(=O)CO)C[C@@H]3O[C@H]1C[C@H](N)[C@H](O)[C@H](C)O1` [DOXORUBICIN HYDROCHLORIDE], testing at 30 µM gave an inhibition of 98%.

Turning to `CC1=C(O)C(=O)C=C2C1=CC=C1[C@@]2(C)CC[C@@]2(C)[C@@H]3C[C@@H](C)C(=O)[C@@H](O)[C@]3(C)CC[C@]12C` [TINGENIN B], the inhibition at 30 µM worked out at 100%.

In turn, `COC(=O)[C@]1(C)CC[C@]2(C)CC[C@]3(C)C4=CC=C5C(=CC(=O)C(O)=C5C)[C@]4(C)CC[C@@]3(C)[C@@H]2C1` [PRISTIMERIN] came in with an inhibition at 30 µM of 100%.

Regarding `CC1=C(O)C(=O)C=C2C1=CC=C1[C@@]2(C)CC[C@@]2(C)[C@@H]3C[C@@H](C)C(=O)C[C@]3(C)CC[C@]12C` [TINGENONE], the inhibition at 30 µM turned out to be 100%.

The subject of the next assay is MCF7. Description: Cytotoxicity against human MCF7 cells after 48 hrs by MTT assay. It counts as functional, cell-based. To be noted: MCF7, 48 h. The essentials:
as §1
By pIC50 is commonly meant the negative decadic logarithm of the IC50, by convention in mol/L. On to `COc1cccc2c1C(=O)c1c(O)c3c(c(O)c1C2=O)C[C@@](O)(C(=O)CO)C[C@@H]3O[C@H]1C[C@H](N)[C@H](O)[C@H](C)O1` [DOXORUBICIN HYDROCHLORIDE], for which the pIC50 was below 5.00.

Molecule `CC1=C(O)C(=O)C=C2C1=CC=C1[C@@]2(C)CC[C@@]2(C)[C@@H]3C[C@@H](C)C(=O)[C@@H](O)[C@]3(C)CC[C@]12C` [TINGENIN B] had a pIC50 of 5.36.

Molecule `COC(=O)[C@]1(C)CC[C@]2(C)CC[C@]3(C)C4=CC=C5C(=CC(=O)C(O)=C5C)[C@]4(C)CC[C@@]3(C)[C@@H]2C1` [PRISTIMERIN] showed a pIC50 of 6.40.

As for `CC1=C(O)C(=O)C=C2C1=CC=C1[C@@]2(C)CC[C@@]2(C)[C@@H]3C[C@@H](C)C(=O)C[C@]3(C)CC[C@]12C` [TINGENONE], the pIC50 was 5.52.

The test system of the next assay is HL-60. Description: Cytotoxicity against human HL60 cells at 10 uM after 48 hrs by MTT assay. It is filed as functional. To be noted: HL-60, 48 h. The method in brief: (§2)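 HL60 cells (ATCC) grown in RPMI with 10% FBS and seeded at 10 000 cells/well. After 48 h exposure, MTT added (0.5 mg/mL final) for 3 h at 37 °C. Formazan dissolved in SDS-HCl (20% SDS, 0.02 M HCl) and read at 570 nm. IC50 obtained by nonlinear regression.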
(Tetrazolium dyes change colour on reduction, which living cells bring about.)
`COc1cccc2c1C(=O)c1c(O)c3c(c(O)c1C2=O)C[C@@](O)(C(=O)CO)C[C@@H]3O[C@H]1C[C@H](N)[C@H](O)[C@H](C)O1` [DOXORUBICIN HYDROCHLORIDE] gave an inhibition at 10 µM of 89%.

`CC1=C(O)C(=O)C=C2C1=CC=C1[C@@]2(C)CC[C@@]2(C)[C@@H]3C[C@@H](C)C(=O)[C@@H](O)[C@]3(C)CC[C@]12C` [TINGENIN B] came in with an inhibition at 10 µM of 82%.

Take `COC(=O)[C@]1(C)CC[C@]2(C)CC[C@]3(C)C4=CC=C5C(=CC(=O)C(O)=C5C)[C@]4(C)CC[C@@]3(C)[C@@H]2C1` [PRISTIMERIN]: the inhibition at 10 µM was found to be 100%.

Molecule `CC1=C(O)C(=O)C=C2C1=CC=C1[C@@]2(C)CC[C@@]2(C)[C@@H]3C[C@@H](C)C(=O)C[C@]3(C)CC[C@]12C` [TINGENONE] returned an inhibition at 10 µM of 100%.

A further assay deals with HL-60. Description: Cytotoxicity against human HL60 cells after 48 hrs by MTT assay. It counts as functional, cell-based. To be noted: HL-60, 48 h. The method in brief: as §2
Turning to `COc1cccc2c1C(=O)c1c(O)c3c(c(O)c1C2=O)C[C@@](O)(C(=O)CO)C[C@@H]3O[C@H]1C[C@H](N)[C@H](O)[C@H](C)O1` [DOXORUBICIN HYDROCHLORIDE], the pIC50 was 7.00.

Take `CC1=C(O)C(=O)C=C2C1=CC=C1[C@@]2(C)CC[C@@]2(C)[C@@H]3C[C@@H](C)C(=O)[C@@H](O)[C@]3(C)CC[C@]12C` [TINGENIN B]: the pIC50 is 6.15.

Consider `COC(=O)[C@]1(C)CC[C@]2(C)CC[C@]3(C)C4=CC=C5C(=CC(=O)C(O)=C5C)[C@]4(C)CC[C@@]3(C)[C@@H]2C1` [PRISTIMERIN], for which the pIC50 is 6.70.

`CC1=C(O)C(=O)C=C2C1=CC=C1[C@@]2(C)CC[C@@]2(C)[C@@H]3C[C@@H](C)C(=O)C[C@]3(C)CC[C@]12C` [TINGENONE]: the pIC50 was 6.30.

The next assay concerns HL-60. The assay can be described thus: Cytotoxicity against human HL60 cells at 1 uM after 48 hrs by MTT assay. It counts as functional. To be noted: HL-60, 48 h. The method in brief:
as §2
For the molecule `COc1cccc2c1C(=O)c1c(O)c3c(c(O)c1C2=O)C[C@@](O)(C(=O)CO)C[C@@H]3O[C@H]1C[C@H](N)[C@H](O)[C@H](C)O1` [DOXORUBICIN HYDROCHLORIDE], the inhibition at 1 µM came out at 100%.

For `CC1=C(O)C(=O)C=C2C1=CC=C1[C@@]2(C)CC[C@@]2(C)[C@@H]3C[C@@H](C)C(=O)[C@@H](O)[C@]3(C)CC[C@]12C` [TINGENIN B], the inhibition at 1 µM turned out to be 55%.

`COC(=O)[C@]1(C)CC[C@]2(C)CC[C@]3(C)C4=CC=C5C(=CC(=O)C(O)=C5C)[C@]4(C)CC[C@@]3(C)[C@@H]2C1` [PRISTIMERIN] displayed an inhibition at 1 µM of 96%.

Consider `CC1=C(O)C(=O)C=C2C1=CC=C1[C@@]2(C)CC[C@@]2(C)[C@@H]3C[C@@H](C)C(=O)C[C@]3(C)CC[C@]12C` [TINGENONE], for which testing at 1 µM gave an inhibition of 46%.

For a further assay, the system named is MCF7. The assay can be described thus: Cytotoxicity against human MCF7 cells at 10 uM after 48 hrs by MTT assay. It counts as functional. To be noted: MCF7, 48 h. The method in brief:
as §1
Take `COc1cccc2c1C(=O)c1c(O)c3c(c(O)c1C2=O)C[C@@](O)(C(=O)CO)C[C@@H]3O[C@H]1C[C@H](N)[C@H](O)[C@H](C)O1` [DOXORUBICIN HYDROCHLORIDE]: the inhibition at 10 µM came to 76%.

Turning to `CC1=C(O)C(=O)C=C2C1=CC=C1[C@@]2(C)CC[C@@]2(C)[C@@H]3C[C@@H](C)C(=O)[C@@H](O)[C@]3(C)CC[C@]12C` [TINGENIN B], testing at 10 µM gave an inhibition of 96%.

`COC(=O)[C@]1(C)CC[C@]2(C)CC[C@]3(C)C4=CC=C5C(=CC(=O)C(O)=C5C)[C@]4(C)CC[C@@]3(C)[C@@H]2C1` [PRISTIMERIN] had an inhibition at 10 µM of 100%.

In turn, `CC1=C(O)C(=O)C=C2C1=CC=C1[C@@]2(C)CC[C@@]2(C)[C@@H]3C[C@@H](C)C(=O)C[C@]3(C)CC[C@]12C` [TINGENONE] gave an inhibition at 10 µM of 97%.

The next assay has as its system MCF7. Description: Cytotoxicity against human MCF7 cells at 1 uM after 48 hrs by MTT assay. It counts as functional. To be noted: MCF7, 48 h. The essentials: as §1
In turn, `COc1cccc2c1C(=O)c1c(O)c3c(c(O)c1C2=O)C[C@@](O)(C(=O)CO)C[C@@H]3O[C@H]1C[C@H](N)[C@H](O)[C@H](C)O1` [DOXORUBICIN HYDROCHLORIDE] showed an inhibition at 1 µM of 69%.

As for `CC1=C(O)C(=O)C=C2C1=CC=C1[C@@]2(C)CC[C@@]2(C)[C@@H]3C[C@@H](C)C(=O)[C@@H](O)[C@]3(C)CC[C@]12C` [TINGENIN B], the inhibition at 1 µM amounted to 16%.

Molecule `COC(=O)[C@]1(C)CC[C@]2(C)CC[C@]3(C)C4=CC=C5C(=CC(=O)C(O)=C5C)[C@]4(C)CC[C@@]3(C)[C@@H]2C1` [PRISTIMERIN] came in with an inhibition at 1 µM of 42%.

In the case of `CC1=C(O)C(=O)C=C2C1=CC=C1[C@@]2(C)CC[C@@]2(C)[C@@H]3C[C@@H](C)C(=O)C[C@]3(C)CC[C@]12C` [TINGENONE], 1 µM produced 17% inhibition.

In the next assay the test system is HL-60. Description: Cytotoxicity against human HL60 cells at 30 uM after 48 hrs by MTT assay. To be noted: HL-60, 48 h. It is filed as functional. The method in brief: as §2
Consider `COc1cccc2c1C(=O)c1c(O)c3c(c(O)c1C2=O)C[C@@](O)(C(=O)CO)C[C@@H]3O[C@H]1C[C@H](N)[C@H](O)[C@H](C)O1` [DOXORUBICIN HYDROCHLORIDE], for which testing at 30 µM gave an inhibition of 100%.

In the case of `CC1=C(O)C(=O)C=C2C1=CC=C1[C@@]2(C)CC[C@@]2(C)[C@@H]3C[C@@H](C)C(=O)[C@@H](O)[C@]3(C)CC[C@]12C` [TINGENIN B], the inhibition at 30 µM came to 88%.

Take `COC(=O)[C@]1(C)CC[C@]2(C)CC[C@]3(C)C4=CC=C5C(=CC(=O)C(O)=C5C)[C@]4(C)CC[C@@]3(C)[C@@H]2C1` [PRISTIMERIN]: the inhibition at 30 µM came out at 100%.

With `CC1=C(O)C(=O)C=C2C1=CC=C1[C@@]2(C)CC[C@@]2(C)[C@@H]3C[C@@H](C)C(=O)C[C@]3(C)CC[C@]12C` [TINGENONE], the inhibition at 30 µM was 96%.
